Laboratory results as given in ChEMBL document CHEMBL1131210, “5-(5,6-Dichloro-2-indolyl)-2-methoxy-2,4-pentadienamides: novel and selective inhibitors of the vacuolar H+-ATPase of osteoclasts with bone antiresorptive activity” (J Med Chem, 1998).

Key:
[1] = target: V-type proton ATPase subunit B, kidney isoform (Homo sapiens, UniProt P15313); test: Compound was tested for inhibition of V-ATPase from human kidney cortex(hK)
Procedure, shortened: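 Brush border membranes from frozen human kidney cortex, about 70 μg protein/mL. Bafilomycin-sensitive ATPase in 0.2 M sucrose, 50 mM KCl, 10 mM Hepes-Tris pH 7.4, 1 mM CDTA, 1 mM ATP, 0.1 mM molybdate, 5 μM valinomycin, 5 μM nigericin. Started with 5 mM MgSO4, 30 min at 37 °C, Pi measured colorimetrically (malachite green).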

[2] = target: T1, V-type proton ATPase 116 kDa subunit a 1 (Gallus gallus, UniProt Q9I8D0); test: Compound was tested for inhibition of V-ATPase from Chicken adrenal glands(cAG); type: tissue-based, Adrenal gland
T1 sequence (Q9I8D0 whole entry): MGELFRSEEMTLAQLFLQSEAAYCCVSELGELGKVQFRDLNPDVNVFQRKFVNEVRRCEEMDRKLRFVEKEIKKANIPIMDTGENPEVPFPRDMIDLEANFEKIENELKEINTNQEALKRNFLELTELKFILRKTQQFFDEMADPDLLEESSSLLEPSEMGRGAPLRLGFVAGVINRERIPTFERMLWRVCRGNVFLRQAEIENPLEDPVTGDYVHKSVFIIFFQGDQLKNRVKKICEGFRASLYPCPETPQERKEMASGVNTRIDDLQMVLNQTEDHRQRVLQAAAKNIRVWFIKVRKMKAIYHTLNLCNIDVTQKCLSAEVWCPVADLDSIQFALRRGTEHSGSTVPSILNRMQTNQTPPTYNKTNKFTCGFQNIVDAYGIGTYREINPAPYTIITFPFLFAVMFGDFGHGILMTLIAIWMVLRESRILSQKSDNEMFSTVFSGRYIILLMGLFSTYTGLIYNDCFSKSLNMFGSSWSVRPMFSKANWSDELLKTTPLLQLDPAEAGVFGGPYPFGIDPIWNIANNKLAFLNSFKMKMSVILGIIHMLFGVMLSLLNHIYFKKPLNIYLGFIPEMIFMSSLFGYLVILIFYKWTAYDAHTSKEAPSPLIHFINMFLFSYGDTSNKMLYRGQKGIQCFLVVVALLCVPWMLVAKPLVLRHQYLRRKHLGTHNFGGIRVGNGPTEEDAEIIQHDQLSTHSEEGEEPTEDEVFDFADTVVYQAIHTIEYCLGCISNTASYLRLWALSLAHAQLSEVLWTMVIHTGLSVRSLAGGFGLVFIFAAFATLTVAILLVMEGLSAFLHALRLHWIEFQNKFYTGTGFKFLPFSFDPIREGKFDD
Procedure, shortened: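 Bafilomycin-sensitive ATPase in purified microsomal membranes from whole chicken adrenal glands (two-step 35%/50% sucrose gradient), 20–40 μg protein/mL. Medium: 0.2 M sucrose, 50 mM KCl, 10 mM Hepes-Tris pH 7.4, 1 mM CDTA, 1 mM ATP, 0.1 mM molybdate, 5 μM valinomycin, 5 μM nigericin. Started with 5 mM MgSO4, 30 min at 37 °C, phosphate read by malachite green.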

[3] = In vitro inhibition of bone resorption by isolated Human osteoclastoma cells (ELISA); type: functional
Procedure, shortened: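 Collagenase-dispersed osteoclastoma cells, negatively selected with HLA-I Dynabeads, were settled on bone slices at 4000 cells/well. Compound was added at several concentrations, with 8 slices per concentration. After 48 h in D-MEM, type I collagen fragments released into the supernatant were quantified by ELISA.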

[4] = In vitro inhibition of bone resorption by isolated Human osteoclastoma cells by the number of excavations (pits/bone slice); type: functional
Procedure, shortened: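 Human giant-cell-tumour osteoclasts were HLA-I bead-depleted and seeded on bone slices (4000 cells/well), 8 slices per concentration, then cultured 48 h in D-MEM. Slices were glutaraldehyde-fixed and TRAP-stained, and cells were bleached off. Slices were gold-coated and resorption pits counted by light microscopy, expressed as pits/bone slice.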

[5] = target: T1, V-type proton ATPase 116 kDa subunit a 1; test: (§1) Compound was tested for inhibition of V-ATPase from Chicken osteoclasts (cOc)
Procedure, shortened: (§2)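 Bafilomycin-sensitive ATPase activity in sucrose-gradient-purified membrane vesicles from medullary bone of calcium-starved egg-laying hens, 20–40 μg protein/mL. Medium: 0.2 M sucrose, 50 mM KCl, 10 mM Hepes-Tris pH 8, 1 mM CDTA, 1 mM ATP, 0.1 mM molybdate, 5 μM valinomycin, 5 μM nigericin. Started with 5 mM MgSO4; 30 min, 37 °C; phosphate release by malachite green.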

[6] = target: T1, V-type proton ATPase 116 kDa subunit a 1; test: as §1; type: functional; procedure, shortened: as §2

Sequence of V-type proton ATPase subunit B, kidney isoform (P15313 whole entry, canonical isoform): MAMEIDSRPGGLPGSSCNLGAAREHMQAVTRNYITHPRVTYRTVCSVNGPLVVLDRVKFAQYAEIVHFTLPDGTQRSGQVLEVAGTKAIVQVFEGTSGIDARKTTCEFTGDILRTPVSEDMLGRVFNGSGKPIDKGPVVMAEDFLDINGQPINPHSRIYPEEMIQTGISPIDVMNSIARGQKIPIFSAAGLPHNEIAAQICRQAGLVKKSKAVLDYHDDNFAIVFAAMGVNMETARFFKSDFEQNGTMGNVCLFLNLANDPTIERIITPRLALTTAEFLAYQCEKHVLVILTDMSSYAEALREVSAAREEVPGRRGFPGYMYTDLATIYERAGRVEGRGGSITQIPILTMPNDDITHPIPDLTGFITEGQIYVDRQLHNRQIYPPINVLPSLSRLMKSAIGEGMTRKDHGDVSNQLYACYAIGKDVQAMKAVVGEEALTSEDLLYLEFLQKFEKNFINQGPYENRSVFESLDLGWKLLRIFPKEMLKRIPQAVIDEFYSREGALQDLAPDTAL

Row | Structure (SMILES) | IC50 [1] | IC50 [2] | IC50 [3] | IC50 [4] | IC50 [5] | IC50 [6]
1 | CO/C(=C\C=C\c1cc2cc(Cl)c(Cl)cc2[nH]1)C(=O)NC1C[C@H]2CC[C@@H](C1)N2C (some centres not stated) | 1320 nM | 2500 nM | 30 nM | 30 nM | 100 nM | –
2 | COC(=O)/C(=C\C=C\c1cc2ccccc2[nH]1)OC | – | – | – | – | 30000 nM | 30000 nM
3 | CO/C(=C\C=C\c1cc2cc(Cl)c(Cl)cc2[nH]1)C(=O)NC1CC(C)(C)NC(C)(C)C1 | 440 nM | 820 nM | 30 nM | 40 nM | 80 nM | –

Other lines, results leading:

Row | IC50 [1] | IC50 [2] | IC50 [3] | IC50 [4] | IC50 [5] | IC50 [6] | Structure (SMILES)
4 | 3000 nM | 2800 nM | 140 nM | 180 nM | 180 nM | – | CCN(CC)CCCNC(=O)/C(=C/C=C/c1cc2cc(Cl)c(Cl)cc2[nH]1)OC
5 | 370 nM | 930 nM | 10 nM | 30 nM | 60 nM | – | CO/C(=C\C=C\c1cc2cc(Cl)c(Cl)cc2[nH]1)C(=O)NCCCN1CCN(c2ncccn2)CC1
